Assay outcomes: PubChem BioAssay, several laboratories
Compounds with a hit are over-represented: about 2.9% of the library has one in this group of screens.
UBC13 inh: blocks human UBC13 polyubiquitin chain formation. TR-FRET. inhibition, % at 20 µM. 0.47% of 330,000 active. P61088. AID 485273; in the data active = inhibition above about 45%, passing the limit was not always enough
Target sequence (P61088 whole entry, looked up): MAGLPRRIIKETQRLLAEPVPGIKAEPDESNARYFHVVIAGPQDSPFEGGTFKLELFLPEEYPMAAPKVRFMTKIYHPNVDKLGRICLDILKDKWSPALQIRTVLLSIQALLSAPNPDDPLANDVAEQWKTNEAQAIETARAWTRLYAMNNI
Apaf-1 inh: blocks human Apaf-1 apoptosome activity. O14727. reconstituted apoptosome caspase-3 activity, DEVD-Rh110 fluorescence. inhibition, % at 20 µM. 0.71% of 330,000 active; active = inhibition of at least 40% at 20 µM;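 note: plate controls were DMSO wells for no effect and DEVD-CHO caspase inhibitor wells for full effect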
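Material: reconstituted apoptosome with Apaf-1, cytochrome c, caspase-9, procaspase-3, dATP / Buffer or medium: pH 7.5 Hepes buffer with CHAPS, BSA, DTT / Also added: cytochrome c with DEVD-Rh110 / Schedule: compound with Apaf-1, dATP, procaspase-3 30 min, then 50 min reaction, room temperature / Technique: rhodamine 110 fluorescence at Ex 480/Em 540 nm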
MEKK2mut PB1 HTS: signal of MEK5 binding to mutant human MEKK2 PB1 domain; bead flow cytometry, Alexa488-MEK5 binding to MEKK2 mutant; percent response, % at 10 µM; 0.35% of 290,000 active; in the data active = percent response above about 24%, passing the limit was not always enough
MEKK2 WT-MEK5: raises or lowers MEK5 binding to wildtype human MEKK2 PB1 domain. Q9Y2U5. bead flow cytometry, Alexa488-MEK5 binding to MEKK2 WT; actives lie on both sides. binding response (% of control), % at 10 µM. 1.1% of 290,000 active; in the data active = binding response below about 67% or above about 130%
MEKK3 PB1 HTS: MEKK3-MEK5 PB1 interaction, increase or decrease. 1.4% of 290,000 active. binding response (% of control), % at 10 µM. AID 1529. bead-based flow cytometry, Alexa488-MEK5 binding to MEKK3; actives lie on both sides; 0 = blocked by unlabeled MEK5, 100 = vehicle. Q99759;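 active = binding response more than 3 SD above or below the average of its plate-row segment, actives on both sides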;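 note: Alexa488 bead fluorescence after subtracting the streptavidin-only scavenger bead signal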
MEKK2wt confirm: raises or lowers MEK5 binding to wildtype human MEKK2, retest; shares compounds with MEKK3 PB1 HTS; bead flow cytometry, Alexa488-MEK5 binding to MEKK2 WT; actives lie on both sides; binding response (% of control), % at 10 µM; AID 1892; 2.4% of 5,900 active; in the data active = binding response below about 16% or above about 210%; inactive = in between
MEKK2mut-MEK5: signal of MEK5 binding to mutant human MEKK2, retest | shares compounds with MEKK3 PB1 HTS | bead flow cytometry, Alexa488-MEK5 binding to MEKK2 mutant | percent response, % at 10 µM | 2% of 5,900 active; in the data active = percent response mostly above about 71%, no sharp cut-off; inactive = mostly below about 38%;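 note: higher means compound restores mutant binding toward wildtype level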
MEKK3-MEK5 inh: confirmation of inhibitors of MEK5 binding to human MEKK3; shares compounds with MEKK3 PB1 HTS; bead flow cytometry, Alexa488-MEK5 binding to MEKK3; hits give low values; binding response (% of control), % at 10 µM; 1.8% of 5,900 active; AID 1894;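 active = binding response below 72% of control, or above a set upper limit, though filed actives all read lower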;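 note: 100% = DMSO only wells and 0% = binding blocked by excess unlabeled MEK5; lower values mean stronger disruption of MEK5 binding to MEKK3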
Numbers without * were called inactive; x = no result shown; [ ] = dose if it differs, or a comment.

SMILES	UBC13 inh	Apaf-1 inh	MEKK2mut PB1 HTS	MEKK2 WT-MEK5	MEKK3 PB1 HTS	MEKK2wt confirm	MEKK2mut-MEK5	MEKK3-MEK5 inh
CCOc1ccc(Br)cc1/C(C)=N\NC1=NCCN1	12	0	-1	105	96	x	x	x
C=CCNC(=S)Nc1ccccc1	-2	-3	-13	77	79*[inhibitor]	99	-6	98
N#C/C(C(N)=O)=C1/SC=C(c2ccccc2)N1c1ccccc1	35	8	20	96	107	x	x	x
C=CCn1cnc2c(nnn2-c2ccc(C)c(C)c2)c1=O	20	-22	-72	1.0*[inhibitor]	2.0*[inhibitor]	97	-5	101
COc1cc(O)c(C(CC(=O)N2CCCC(C)C2)c2ccc(N(C)C)cc2)c(OC)c1 (stereo not given)	-6	15	2	158*	127	103	0	101
COc1ccccc1C(=O)N/C(=C\c1cn(C)c2ccccc12)C(=O)NCCCN1CCOCC1	-3	0	-2	98	97	x	x	x
CCOC(=O)N1CCN(C(=O)c2ccc3c(=O)n(CCc4ccccc4)c(=O)[nH]c3c2)CC1	-3	13	9	125	125*	102	0	104
Nc1ccc(NC(=O)NC2CCCCC2)cc1	0	0	-6	94	99	x	x	x
Cn1c(=O)c2sc3c(c2n(CC(=O)Nc2ccccc2)c1=O)COC(C)(C)C3	4	2	0	104	100	x	x	x
CN(C)CCCN(C(=O)CCc1ccccc1)c1nc2ccc(Br)cc2s1	18	25	43	233*	113	176	42	108
CCN(CC)c1ccc(C=Nc2cccnc2Cl)c(O)c1	-7	14	-5	66*[inhibitor]	92	97	2	102
CCC1=Nc2cc(C(=O)NCCCOC)ccc2Sc2ccccc21	2	3	6	127	125*	98	0	105
CC/S(C)=N/S(=O)(=O)c1ccc(C)cc1 (stereo not given)	-12	0	0	97	97	x	x	x
CC(C)S(=O)(=O)c1nsc2nc(=O)c(/C=C3\C=Nc4ccccc43)c(N)n12	-2	-3	1	110	129*	94	-1	97
COc1cc(C)ccc1OCCCOc1cc(C)ccc1Cl	13	5	2	105	106	x	x	x
O=C(O)c1cc([N+](=O)[O-])ccc1N1CCC(Cc2ccccc2)CC1	-11	-9	5	100	105	x	x	x
COc1ccccc1OCCCOc1c(Cl)cc(C)cc1Cl	18	9	0	108	134*	107	1	105
COCC(=O)OCC(=O)Nc1ccc(Cl)cc1[N+](=O)[O-]	-9	3	-19	44*[inhibitor]	32*[inhibitor]	99	-2	101
CCC(CC)C(=O)Nc1nnc(S(=O)(=O)Nc2ccccc2C)s1	-10	12	3	100	100	x	x	x
COCCn1c(=NC(=O)C(C)(C)C)sc2cc([N+](=O)[O-])ccc21	2	8	-1	95	72*[inhibitor]	101	-1	101
COc1ccc(CNCc2cc(Cl)ccc2O)cc1	17	5	x	x	x	x	x	x
O=C(CN(C(=O)c1csnn1)c1cccc(Cl)c1)NC1CCCCC1	3	3	0	97	99	x	x	x
COc1cc(/C=C2\SC(=S)N(N3CCOCC3)C2=O)ccc1O	-1	-8	-3	78	76	x	x	x
C1CCCCCC(NCCN2CCNCC2)CCCCC1	2	-3	22	158*	105	142	19	100
CCOC(=O)C1=C(O)C(=O)N(Cc2cccnc2)C1c1ccc(OC)cc1 (stereo not given)	-2	2	6	100	106	x	x	x
SMILES	UBC13 inh	Apaf-1 inh	MEKK2mut PB1 HTS	MEKK2 WT-MEK5	MEKK3 PB1 HTS	MEKK2wt confirm	MEKK2mut-MEK5	MEKK3-MEK5 inh
COc1ccccc1N1CCN(C(=O)c2ccc3c(c2)NC(=O)C(CSCc2ccccc2C)N3)CC1 (stereo not given)	-20	10	3	96	101	x	x	x
COc1ccc(/C=N/NC(=O)CCc2n[nH]c(=O)[nH]c2=O)cc1OC	3	-1	0	106	129*	110	14	108
N#Cc1ccccc1NCc1ccccc1	12	10	6	105	102	x	x	x
COc1ccc(-c2cc(CCCC(=O)NCCc3ccccc3)no2)cc1	-11	2	-26	-15*[inhibitor]	0.0*[inhibitor]	100	-3	104
O=C1/C(=C/c2cccc([N+](=O)[O-])c2)CCc2ccccc21	15	14	-1	98	96	x	x	x
COc1cc(NC(=O)CN2C(=O)c3ccccc3S2(=O)=O)c(OC)cc1Cl	1	-2	4	106	103	x	x	x
Cc1nc2ccc(-c3nc4ccc(N)cc4[nH]3)cc2[nH]1	31	2	x	x	25*[inhibitor]	104	12	98
CCN(CC)c1cc(Cl)c2nonc2c1N	-16	-10	5	104	99	x	x	x
CCOC(=O)C1CCCN(Cc2cccs2)C1 (stereo not given)	-1	-15	-18	-3.0*[inhibitor]	1.0*[inhibitor]	104	6	106
CCCC1(c2ccccc2)NC(=O)N(CC(=O)Nc2cc(C)on2)C1=O (stereo not given)	-4	3	-3	80	65*[inhibitor]	91	-5	97
Cc1ccc(C23CC4CC(CC(NC(=O)NCCN(C)C)(C4)C2)C3)cc1	9	15	31*	156*	107	21	-25	35*
O=C(NS(=O)(=O)Oc1ccc(Cl)cc1)OC[C@@H]1CCCN2CCCC[C@H]12	-3	9	1	113	149*	102	2	100
CCS(=O)(=O)Nc1cccc(C2=NN(S(=O)(=O)c3ccccc3)C(c3cccs3)C2)c1 (stereo not given)	7	16	106*	x	21*[inhibitor]	96	-10	95
Cc1ccc(CNC(=O)CCC2CCCN(Cc3c(C)nn(C(C)C)c3C)C2)o1 (stereo not given)	6	-4	-7	101	102	x	x	x
